This is an account of results in ChEMBL document CHEMBL4665889, “Design, Synthesis, and Pharmacological Characterization of a Neutral, Non-Prodrug Thrombin Inhibitor with Good Oral Pharmacokinetics” (J Med Chem, 2020).

Data set [1] can be described thus: AUC/dose in Wistar Hannover rat at 0.3 to 0.5 mg/kg, iv by LC-MS/MS analysis. It is filed as ADME, organism-based. Conditions: in vivo, dose 0.3-0.5 mg/kg, time <=24 hrs; call rule not given here. Summed up:
(§1)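 Male Wistar Hannover rats, catheterized under isoflurane; one day later iv injection into lateral tail vein at 0.3 to 0.5 mg/kg in plasma containing 2% DMSO. Blood sampled via catheter from 0.033 to 24 h. Plasma precipitated with acetonitrile, analysed by LC-MS/MS (10 mM ammonium acetate pH 3.0/acetonitrile gradient). PK parameters calculated from plasma concentrations.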

A short description of data set [2]: Blood clearance in Wistar Hannover rat at 0.3 to 0.5 mg/kg, iv by LC-MS/MS analysis. It is filed as ADME, organism-based. Conditions: whole blood, dose 0.3-0.5 mg/kg, time <=24 hrs. An outline of the steps:
as §1

The nature of data set [3]: Half life in Wistar Hannover rat at 0.3 to 0.5 mg/kg, iv by LC-MS/MS analysis. The conditions noted are these: in vivo, dose 0.3-0.5 mg/kg, time <=24 hrs. The class given is ADME, organism-based. An outline of the steps: as §1
Data set [4] in a line: Clearance in Wistar rat hepatocytes at 1 uM incubated up to 90 mins by LC-MS/MS analysis. It is filed as ADME, cell-based, Hepatocyte. The conditions noted are these: Wistar. Summed up: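 Fresh male Wistar rat hepatocytes, 1 × 10⁶ viable cells/mL, in Williams' medium E at 37 °C, pH 7.4, with 1 μM substrate and <1% acetonitrile. Samples at 2–90 min quenched in acetonitrile and analysed by LC-MS/MS.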

Data set [5] in a line: Oral bioavailability in Wistar Hannover rat at 1 mg/kg by LC-MS/MS analysis. The class given is ADME, organism-based. Conditions: in vivo, time <=24 hrs. An outline of the steps:
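Catheterized male Wistar Hannover rats dosed by gavage at 1 mg/kg in 10% ethanol/40% PEG/50% water. Blood taken via catheter at 0.083 to 24 h. Plasma precipitated with acetonitrile and analysed by LC-MS/MS. Bioavailability derived against iv dosing at 0.3 to 0.5 mg/kg.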

Data set [6] can be described thus: Ratio of drug level in blood to plasma in Wistar Hannover rat at 0.3 to 0.5 mg/kg, iv by LC-MS/MS analysis. It is filed as ADME, organism-based. Conditions: blood and plasma, dose 0.3-0.5 mg/kg, time <=24 hrs.
Data set [7] in a line: MRT in Wistar Hannover rat at 0.3 to 0.5 mg/kg, iv by LC-MS/MS analysis. It is filed as ADME, organism-based. The conditions noted are these: in vivo, dose 0.3-0.5 mg/kg, time <=24 hrs. Summed up: as §1
Data set [8] concerns the target T1, Nuclear receptor subfamily 1 group I member 2 (Homo sapiens, UniProt O75469).
T1 sequence (O75469 whole entry): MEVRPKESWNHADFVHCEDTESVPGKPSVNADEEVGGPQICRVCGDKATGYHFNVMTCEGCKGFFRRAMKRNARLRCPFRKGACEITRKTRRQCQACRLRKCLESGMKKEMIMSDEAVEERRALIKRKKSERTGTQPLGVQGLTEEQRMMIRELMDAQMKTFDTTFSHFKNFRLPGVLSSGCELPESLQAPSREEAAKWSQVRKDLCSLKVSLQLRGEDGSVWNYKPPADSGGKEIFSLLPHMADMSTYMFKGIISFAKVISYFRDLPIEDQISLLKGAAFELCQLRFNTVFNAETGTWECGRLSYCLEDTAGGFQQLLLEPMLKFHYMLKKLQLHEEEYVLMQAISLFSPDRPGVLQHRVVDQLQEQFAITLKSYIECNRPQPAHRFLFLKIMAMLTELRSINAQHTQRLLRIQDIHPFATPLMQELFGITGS
In words: Activation of human PXR expressed in human HepG2 cells. The class given is ADME, cell-based. An outline of the steps: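 HepG2 cells transiently co-transfected with human PXR and a luciferase reporter under the human CYP3A4 promoter, 48 h before readout. 24 h after seeding, 1:3 serial dilutions (2 nM to 50 μM, 0.5% DMSO) added. Luminescence normalized to rifampicin (100%) and DMSO (0%). MEC is the lowest concentration raising signal above 4-fold SD of DMSO background.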

Data set [9] is described as follows: Volume of distribution at steady state in Wistar Hannover rat at 0.3 to 0.5 mg/kg, iv by LC-MS/MS analysis. It is filed as ADME, organism-based. The conditions noted are these: in vivo, dose 0.3-0.5 mg/kg, time <=24 hrs, read-out: Vdss. Summed up:
as §1

The nature of data set [10]: Permeability from apical to basolateral side in human Caco2 cells incubated for 2 hrs by LC-MS/MS analysis. Conditions: Caco-2. It is filed as ADME, cell-based. Summed up:
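Caco-2 cells grown 15 d on 0.4 μm inserts, TEER ≥600 Ω. Compound (DMSO stock diluted 100-fold) in HBSS pH 7.4 with 10 mM HEPES and 20 mM glucose, added apically or basolaterally. Incubated 2 h at 37 °C and analysed by LC-MS/MS. Papp = (Vr/P0)·(1/S)·(P2/t); mean and SD.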

The next data set relates to Plasma. Nature of the data set: Anticoagulation activity in human plasma assessed as drug level causing doubling of prothrombin time incubated for 3 mins. The class given is functional. The conditions noted are these: 0.05 h. An outline of the steps:
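Citrated human plasma (0.11 M citrate 1:9, spun ~4000g 15 min) incubated with compound at 37 °C for 3 min. Clotting started with thromboplastin and time to coagulation recorded. Value is the concentration doubling clotting time (PT or aPTT).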

The subject of the next data set is Cytochrome P450. In words: Inhibition of CYP450 (unknown origin) at 20 uM. Conditions: human. It is filed as ADME, protein assay.
Data set [11] addresses T1, Nuclear receptor subfamily 1 group I member 2. Nature of the data set: Activation of human PXR human hepatocytes assessed as induction of CYP3A4 mRNA expression incubated for 48 hrs by qPCR analysis. The class given is ADME, tissue-based, Hepatocyte. Summed up: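 Human hepatocytes in collagen sandwich, cultured 1 d, then treated with eight 1:3 serial concentrations for 2 consecutive days with daily media change. mRNA isolated on magnetic beads, reverse transcribed, and quantified by TaqMan qRT-PCR against actin/tubulin. Fold induction over vehicle by ΔΔCt; NOEL reported.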
On the technique in general: Real-time PCR tracks product formation cycle by cycle.

Broadly, the clearance is a measure of how efficiently the substance is removed, as volume per time. High values mean a high capacity for elimination, low ones a low capacity for elimination. Broadly, the half-life is how long it takes for the measured level to halve. Broadly, the bioavailability is the share of a dose that reaches the circulation, judged against a reference dose that is usually intravenous. Low readings indicate poor availability, high ones good availability. The MRT is the average time that molecules of a dose stay in the body. Take `COc1cc(C(=O)N2CCOC(C)(CCO)C2)cc2nc(N[C@H](C)c3cccc(Cl)c3)oc12` (stereo partly drawn): the AUC/dose in data set [1] worked out at 0.33 kg·h/L. Moreover, the clearance in [2] is 48.3 mL/min/kg. The same compound gave a half-life in data set [3] of 2.7 h. The CLhep predicted at 1 µM in data set [4] is 43.3 mL/min/kg. The compound also yielded a bioavailability in data set [5] of 38%. The blood plasma ratio in [6] was 1.07. Further, in [7], the MRT was determined as 1.8 h. Also, the MEC in data set [8] is 0.58 µM. The Vd in data set [9] is 5.6 L/kg.
In general, Papp A→B refers to how fast a substance crosses the layer from the apical side. The term NOAEL denotes the highest tested level that showed no adverse finding. For the compound `COc1cc(C(=O)N2CC[C@@H](O)[C@H](C)C2)cc2nc(NCc3cccc(Cl)c3)oc12`, the AUC/dose in data set [1] is 0.48 kg·h/L. Also, the clearance in data set [2] is 28.3 mL/min/kg. In data set [3], this compound had a half-life of 1.3 h. In data set [4], the CLhep predicted at 1 µM was 38.3 mL/min/kg. The bioavailability in data set [5] amounted to 46%. For the same compound, the blood plasma ratio in data set [6] is 1.24. For the same compound, the Papp A→B at 2 h in data set [10] was determined as 12.6 ×10⁻⁶ cm/s. For the same compound, the MRT in [7] stood at 1.1 h. This compound also gave an MEC in data set [8] of 0.69 µM. Besides, in data set [9], the Vd was found to be 2.4 L/kg. The 2PT with Plasma amounted to 6 µM. The “inhibition (INH)” value with Cytochrome P450 is on record as “Not Active”. For the same compound, in data set [11], the NOAEL stood at 370 ng/mL.
For `COc1cc(C(=O)N2CC(C)(CCO)OC[C@H]2C)cn2nc(NCc3cccc(Cl)c3)nc12` (stereo partly drawn), the AUC/dose in [1] was 0.16 kg·h/L. Besides, the clearance in [2] is 76.7 mL/min/kg. This compound also gave a half-life in data set [3] of 0.32 h. Also, the CLhep predicted at 1 µM in data set [4] was 46.7 mL/min/kg. The blood plasma ratio in data set [6] was determined as 1.35. Also, the Papp A→B at 2 h in data set [10] is 8.1 ×10⁻⁶ cm/s. In addition, the MRT in data set [7] was 0.36 h. The MEC in data set [8] worked out at 15 µM. In data set [9], the Vd is 2.2 L/kg. Moreover, the NOAEL in data set [11] was > 10000 ng/mL.
`CCCCCCOC(=O)NC(=N)c1ccc(NCc2nc3cc(C(=O)N(CCC(=O)OCC)c4ccccn4)ccc3n2C)cc1` [DABIGATRAN ETEXILATE] registered an AUC/dose in data set [1] of 3 kg·h/L. In data set [2], this compound showed a clearance of 9.83 mL/min/kg. Besides, the half-life in data set [3] is 1.2 h. Besides, the bioavailability in [5] worked out at 1.9%. This compound also displayed an MRT in data set [7] of 1.6 h. Also, in [9], the Vd was found to be 0.54 L/kg.
